According to ChEMBL document CHEMBL1125014, “Synthesis and structure-activity relationships of new 9-N-alkyl derivatives of 9(S)-erythromycylamine” (1990):
In brackets after ≈: the same amount, converted by molar mass.

Columns and labels:
Format in all cases: functional
[1] = tested on: Staphylococcus aureus; assay: MIC value measured against staphylococcus aureus X1
[2] = tested on: Staphylococcus aureus; assay: Effective dose against mice infected with Staphylococcus aureus after peroral administration (in vivo); settings: in Mus musculus, po
[3] = tested on: Enterococcus faecalis; assay: MIC value was measured against streptococcus faecalis X66
Procedure, shortened: (§1)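 Susceptibility determined by standard agar-dilution method against a panel of bacterial strains.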

[4] = tested on: Streptococcus pyogenes; assay: Effective dose against mice infected with streptococcus pyogenes after peroral administration (in vivo); settings: in Mus musculus, po
[5] = tested on: Streptococcus pyogenes; assay: MIC value measured against streptococcus pyogenes C203
[6] = tested on: Haemophilus influenzae; assay: MIC value was measured against haemophilus influenzae CL
[7] = tested on: Streptococcus pneumoniae; assay: Effective dose against mice infected with streptococcus pneumoniae after peroral administration (in vivo); settings: in Mus musculus, po
[8] = tested on: Staphylococcus epidermidis; assay: microbe, parasite or virus in culture
[9] = tested on: Streptococcus pneumoniae; assay: MIC value was measured against streptococcus pneumoniae park1; procedure, shortened: as §1
[10] = tested on: Haemophilus influenzae; assay: MIC value was measured against haemophilus influenzae.; procedure, shortened: as §1
[11] = tested on: Streptococcus pneumoniae; assay: MIC value measured against streptococcus pneumoniae Park1
[12] = tested on: Enterococcus faecalis; assay: MIC value was measured against streptococcus faecalis.

MIC [1] [µg/mL] | MIC [3] [µg/mL] | MIC [5] [µg/mL] | MIC [6] [µg/mL] | MIC [8] [µg/mL] | MIC [9] [µg/mL] | MIC [10] [µg/mL] | MIC [11] [µg/mL] | MIC [12] [µg/mL] | Structure (SMILES) | ED50 [2] [mg/kg] | ED50 [4] [mg/kg] | ED50 [7] [mg/kg]
0.5 (≈ 0.606 µM) | 0.25 (≈ 0.303 µM) | 0.06 (≈ 0.0727 µM) | 2 (≈ 2.42 µM) | 0.5 (≈ 0.606 µM) | 0.015 (≈ 0.0182 µM) | – | – | – | CC[C@H]1OC(=O)[C@H](C)[C@@H](OC2CC(C)(OC)C(O)C(C)O2)[C@H](C)[C@@H](OC2OC(C)CC(N(C)C)C2O)[C@](C)(O)C[C@@H](C)[C@H](NCc2ccccc2)[C@H](C)[C@@H](O)[C@]1(C)O (some centres not stated) | > 50 | 9 | 11
2 (≈ 2.28 µM) | – | 0.5 (≈ 0.571 µM) | 8 (≈ 9.13 µM) | 2 (≈ 2.28 µM) | – | 8 (≈ 9.13 µM) | 0.5 (≈ 0.571 µM) | – | CC[C@H]1OC(=O)[C@H](C)[C@@H](OC2CC(C)(OC)C(O)C(C)O2)[C@H](C)[C@@H](OC2OC(C)CC(N(C)C)C2O)[C@](C)(O)C[C@@H](C)[C@H](NC(C)CCCN(CC)CC)[C@H](C)[C@@H](O)[C@]1(C)O (some centres not stated) | 41 | 31 | 18
0.25 (≈ 0.334 µM) | – | 0.008 (≈ 0.0107 µM) | 0.5 (≈ 0.668 µM) | 0.06 (≈ 0.0801 µM) | – | – | 0.008 (≈ 0.0107 µM) | 0.06 (≈ 0.0801 µM) | CC[C@H]1OC(=O)[C@H](C)[C@@H](OC2CC(C)(OC)C(O)C(C)O2)[C@H](C)[C@@H](OC2OC(C)CC(N(C)C)C2O)[C@](C)(O)C[C@@H](C)/C(=N\O)[C@H](C)[C@@H](O)[C@]1(C)O (some centres not stated) | – | – | –
1 (≈ 1.14 µM) | – | 0.015 (≈ 0.0171 µM) | 2 (≈ 2.29 µM) | 1 (≈ 1.14 µM) | – | 2 (≈ 2.29 µM) | 0.015 (≈ 0.0171 µM) | – | CCCCCCCCCCN[C@@H]1[C@H](C)[C@@H](O)[C@](C)(O)[C@@H](CC)OC(=O)[C@H](C)[C@@H](OC2CC(C)(OC)C(O)C(C)O2)[C@H](C)[C@@H](OC2OC(C)CC(N(C)C)C2O)[C@](C)(O)C[C@H]1C (some centres not stated) | > 50 | > 50 | > 50
0.25 (≈ 0.348 µM) | – | 0.015 (≈ 0.0209 µM) | 1 (≈ 1.39 µM) | 0.12 (≈ 0.167 µM) | – | – | 0.015 (≈ 0.0209 µM) | 0.12 (≈ 0.167 µM) | CC[C@H]1OC(=O)[C@H](C)[C@@H](OC2CC(C)(OC)C(O)C(C)O2)[C@H](C)[C@@H](OC2OC(C)CC(N(C)C)C2O)[C@](C)(O)C[C@@H](C)[C@H](N)[C@H](C)[C@@H](O)[C@H]1C (some centres not stated) | – | – | –
1 (≈ 1.23 µM) | 0.5 (≈ 0.613 µM) | 0.12 (≈ 0.147 µM) | 4 (≈ 4.91 µM) | 1 (≈ 1.23 µM) | 0.06 (≈ 0.0736 µM) | – | – | – | CC[C@H]1OC(=O)[C@H](C)[C@@H](OC2CC(C)(OC)C(O)C(C)O2)[C@H](C)[C@@H](OC2OC(C)CC(N(C)C)C2O)[C@](C)(O)C[C@@H](C)[C@H]2[C@H](C)[C@@H](OCN2C2CCCC2)[C@]1(C)O (some centres not stated) | > 50 | 10 | 9
1 (≈ 1.22 µM) | – | 0.12 (≈ 0.146 µM) | 4 (≈ 4.88 µM) | 0.25 (≈ 0.305 µM) | – | 4 (≈ 4.88 µM) | 0.008 (≈ 0.00977 µM) | – | CCCCCCN[C@@H]1[C@H](C)[C@@H](O)[C@](C)(O)[C@@H](CC)OC(=O)[C@H](C)[C@@H](OC2CC(C)(OC)C(O)C(C)O2)[C@H](C)[C@@H](OC2OC(C)CC(N(C)C)C2O)[C@](C)(O)C[C@H]1C (some centres not stated) | 39 | 18 | 14
0.5 (≈ 0.609 µM) | – | 0.008 (≈ 0.00974 µM) | 2 (≈ 2.44 µM) | 0.5 (≈ 0.609 µM) | – | 2 (≈ 2.44 µM) | 0.008 (≈ 0.00974 µM) | – | CC[C@H]1OC(=O)[C@H](C)[C@@H](OC2CC(C)(OC)C(O)C(C)O2)[C@H](C)[C@@H](OC2OC(C)CC(N(C)C)C2O)[C@](C)(O)C[C@@H](C)[C@H](NCCCCCO)[C@H](C)[C@@H](O)[C@]1(C)O (some centres not stated) | > 50 | 43 | > 50
1 (≈ 1.24 µM) | – | 0.06 (≈ 0.0745 µM) | 1 (≈ 1.24 µM) | 0.25 (≈ 0.311 µM) | – | 1 (≈ 1.24 µM) | 0.03 (≈ 0.0373 µM) | – | CC[C@H]1OC(=O)[C@H](C)[C@@H](OC2CC(C)(OC)C(O)C(C)O2)[C@H](C)[C@@H](OC2OC(C)CC(N(C)C)C2O)[C@](C)(O)C[C@@H](C)[C@H](NCCC(C)C)[C@H](C)[C@@H](O)[C@]1(C)O (some centres not stated) | 13 | 9 | 11
1 (≈ 1.19 µM) | 0.5 (≈ 0.597 µM) | 0.12 (≈ 0.143 µM) | 4 (≈ 4.78 µM) | 0.5 (≈ 0.597 µM) | 0.06 (≈ 0.0717 µM) | – | – | – | CC[C@H]1OC(=O)[C@H](C)[C@@H](OC2CC(C)(OC)C(O)C(C)O2)[C@H](C)[C@@H](OC2OC(C)CC(N(C)C)C2O)[C@](C)(O)C[C@@H](C)[C@H]2[C@H](C)[C@@H](OCN2Cc2ccccc2)[C@]1(C)O (some centres not stated) | > 50 | 16 | 15
1 (≈ 1.18 µM) | 0.25 (≈ 0.294 µM) | 0.008 (≈ 0.00942 µM) | 4 (≈ 4.71 µM) | 0.5 (≈ 0.589 µM) | 0.008 (≈ 0.00942 µM) | – | – | – | CC[C@H]1OC(=O)[C@H](C)[C@@H](OC2CC(C)(OC)C(O)C(C)O2)[C@H](C)[C@@H](OC2OC(C)CC(N(C)C)C2O)[C@](C)(O)C[C@@H](C)[C@H](NCC#Cc2ccccc2)[C@H](C)[C@@H](O)[C@]1(C)O (some centres not stated) | > 50 | 27 | 34
0.5 (≈ 0.59 µM) | – | 0.015 (≈ 0.0177 µM) | 1 (≈ 1.18 µM) | 0.25 (≈ 0.295 µM) | – | 1 (≈ 1.18 µM) | 0.015 (≈ 0.0177 µM) | – | CCCCCCCCN[C@@H]1[C@H](C)[C@@H](O)[C@](C)(O)[C@@H](CC)OC(=O)[C@H](C)[C@@H](OC2CC(C)(OC)C(O)C(C)O2)[C@H](C)[C@@H](OC2OC(C)CC(N(C)C)C2O)[C@](C)(O)C[C@H]1C (some centres not stated) | > 50 | 23 | 46
